Reference: ChEMBL document CHEMBL5241123, “Homopurine guanine-rich sequences in complex with N-methyl mesoporphyrin IX form parallel G-quadruplex dimers and display a unique symmetry tetrad” (Bioorg Med Chem, 2023)
The source made the active and inactive calls. The rule behind the calls is not given here.

Assays:
Assay type in all cases: nucleic-acid assay
Quadruplex DNA [1] = test: Stabilization and preservation of G-quadruplex homo-purine guanine-rich GA3 (AGGGAAAAGGGGAGGGAAAAGGGGA) DNA (unknown origin) parallel structure conformation at 2 equivalents in 100K buffer by native PAGE analysis; settings: dose 2.0 equiv
Outline: (§1)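 Native 15% polyacrylamide gel in 1×TBE plus 10 mM KCl. Samples of ~50 μM DNA, alone or with 2 eq. NMM, in 100K buffer. Run 150 min at 150 V at room temperature after pre-running, with a dT15-dT57 ladder. Stains-All visualization.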

Quadruplex DNA [2] = test: Binding affinity to G-quadruplex homo-purine guanine-rich GA3 (AGGGAAAAGGGGAGGGAAAAGGGGA) DNA (unknown origin) at DNA:compound concentration ratio of 1:1 in 5K buffer by fluorescence titration based analysis
Outline: (§2)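 Fluorescence titration at 20 °C in 5K buffer: ~1.0 μM NMM titrated with 140-270 μM annealed DNA to a final [DNA]/[NMM] of at least eight. Excitation 395-398 nm (UV-Vis isosbestic points), emission 560-720 nm. Single-component SVD, fit to 1:1, 1:2 and 2:1 models. Ka is the average of at least three trials.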

Quadruplex DNA [3] = test: Binding affinity to G-quadruplex homo-purine guanine-rich GA1 (GAGGGAGGGAGGGAAAAGGGGA) DNA (unknown origin) at DNA:compound concentration ratio of 1:2 in 5K buffer by UV-Vis titration based analysis
Outline: (§3)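 NMM (~3-4 μM, absorbance ~0.5, 1 cm cuvette) in 5K buffer (10 mM LiCaco pH 7.2, 95 mM LiCl, 5 mM KCl), titrated with DNA annealed in 5K buffer (170-470 μM, final [DNA]/[NMM] at least five), 2 min equilibration per addition, spectra 350-480 nm at 20 °C. SVD analysis, fit with NMM concentration fixed. Ka is the average of at least three trials.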

Quadruplex DNA [4] = test: Stabilization and preservation of G-quadruplex homo-purine guanine-rich GA1 (GAGGGAGGGAGGGAAAAGGGGA) DNA (unknown origin) parallel structure conformation assessed as increase in melting temperature at 2 equivalents in 100K buffer by UV-Visible melting analysis; settings: dose 2.0 equiv
Outline: (§4)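 ~4 μM DNA with or without 2 eq. NMM in 100K buffer (10 mM LiCaco pH 7.2, 100 mM KCl), annealed then cooled slowly. UV-Vis melting 20-90 °C, 0.5 or 0.2 °C/min, signal at 295 nm corrected at 335 nm. Tm and ΔH from a two-state fit (hysteresis under 3 °C).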

Quadruplex DNA [5] = test: Binding affinity to G-quadruplex homo-purine guanine-rich GA1 (GAGGGAGGGAGGGAAAAGGGGA) DNA (unknown origin) at DNA:compound concentration ratio of 1:1 in 5K buffer by UV-Vis titration based analysis; outline: as §3
Quadruplex DNA [6] = test: Binding affinity to G-quadruplex homo-purine guanine-rich GA1 (GAGGGAGGGAGGGAAAAGGGGA) DNA (unknown origin) assessed as hypochromicity at 3.3 uM in 5K buffer by UV-Vis titration based analysis; outline: as §3
Quadruplex DNA [7] = test: Binding affinity to G-quadruplex homo-purine guanine-rich GA1 (GAGGGAGGGAGGGAAAAGGGGA) DNA (unknown origin) at DNA:compound concentration ratio of 1:1 in 5K buffer by fluorescence titration based analysis; outline: as §2
Quadruplex DNA [8] = test: Binding affinity to G-quadruplex homo-purine guanine-rich GA2 (GAGGGAGGGAAAAGGGGAGGGA) DNA (unknown origin) assessed as hypochromicity at 3.3 uM in 5K buffer by circular dichroism scan analysis
Quadruplex DNA [9] = test: Binding affinity to G-quadruplex homo-purine guanine-rich GA3 (AGGGAAAAGGGGAGGGAAAAGGGGA) DNA (unknown origin) at DNA:compound concentration ratio of 1:1 in 5K buffer by UV-Vis titration based analysis; outline: as §3
Quadruplex DNA [10] = test: Binding affinity to G-quadruplex homo-purine guanine-rich GA3 (AGGGAAAAGGGGAGGGAAAAGGGGA) DNA (unknown origin) assessed as red shift at 3.3 uM in 5K buffer by circular dichroism scan analysis
Quadruplex DNA [11] = test: Binding affinity to G-quadruplex homo-purine guanine-rich GA3 (AGGGAAAAGGGGAGGGAAAAGGGGA) DNA (unknown origin) at DNA:compound concentration ratio of 2:1 in 5K buffer by fluorescence titration based analysis; outline: as §2
Quadruplex DNA [12] = test: Binding affinity to G-quadruplex homo-purine guanine-rich GA1 (GAGGGAGGGAGGGAAAAGGGGA) DNA (unknown origin) at DNA:compound concentration ratio of 2:1 in 5K buffer by UV-Vis titration based analysis; outline: as §3
Quadruplex DNA [13] = test: Stabilization and preservation of G-quadruplex homo-purine guanine-rich GA1 (GAGGGAGGGAGGGAAAAGGGGA) DNA (unknown origin) parallel structure conformation at 2 equivalents in 100K buffer by circular dichroism scan analysis; settings: dose 2.0 equiv
Outline: (§5)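 CD scans at 20 °C of ~4 μM annealed DNA, alone or with 2 eq. NMM, in 100K buffer. Range 220-330 nm, 1 cm cuvette, 2 nm bandwidth, five scans averaged.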

Quadruplex DNA [14] = test: Stabilization and preservation of G-quadruplex homo-purine guanine-rich GA3 (AGGGAAAAGGGGAGGGAAAAGGGGA) DNA (unknown origin) parallel structure conformation at 2 equivalents in 100K buffer by circular dichroism scan analysis; settings: dose 2.0 equiv; outline: as §5
Quadruplex DNA [15] = test: Binding affinity to G-quadruplex homo-purine guanine-rich GA3 (AGGGAAAAGGGGAGGGAAAAGGGGA) DNA (unknown origin) at DNA:compound concentration ratio of 1:2 in 5K buffer by fluorescence titration based analysis; outline: as §2
Quadruplex DNA [16] = test: Binding affinity to G-quadruplex homo-purine guanine-rich GA1 (GAGGGAGGGAGGGAAAAGGGGA) DNA (unknown origin) assessed as red shift at 3.3 uM in 5K buffer by UV-Vis titration based analysis; outline: as §3
Quadruplex DNA [17] = test: Stabilization and preservation of G-quadruplex homo-purine guanine-rich GA2 (GAGGGAGGGAAAAGGGGAGGGA) DNA (unknown origin) parallel structure conformation assessed as elimination of higher order species at 2 equivalents in 100K buffer by native PAGE analysis; settings: dose 2.0 equiv; outline: as §1
Quadruplex DNA [18] = test: Binding affinity to G-quadruplex homo-purine guanine-rich GA3 (AGGGAAAAGGGGAGGGAAAAGGGGA) DNA (unknown origin) at DNA:compound concentration ratio of 1:2 in 5K buffer by UV-Vis titration based analysis; outline: as §3
Quadruplex DNA [19] = test: Binding affinity to G-quadruplex homo-purine guanine-rich GA3 (AGGGAAAAGGGGAGGGAAAAGGGGA) DNA (unknown origin) at DNA:compound concentration ratio of 2:1 in 5K buffer by UV-Vis titration based analysis; outline: as §3
Quadruplex DNA [20] = test: Binding affinity to G-quadruplex homo-purine guanine-rich GA2 (GAGGGAGGGAAAAGGGGAGGGA) DNA (unknown origin) at DNA:compound concentration ratio of 1:1 in 5K buffer by fluorescence titration based analysis; outline: as §2
Quadruplex DNA [21] = test: Stabilization and preservation of G-quadruplex homo-purine guanine-rich GA3 (AGGGAAAAGGGGAGGGAAAAGGGGA) DNA (unknown origin) parallel structure conformation assessed as increase in enthalpy change associated with melting transition at 2 equivalents in 100K buffer by UV-Visible melting analysis; settings: dose 2.0 equiv; outline: as §4
Quadruplex DNA [22] = test: Binding affinity to G-quadruplex homo-purine guanine-rich GA1 (GAGGGAGGGAGGGAAAAGGGGA) DNA (unknown origin) at DNA:compound concentration ratio of 1:2 in 5K buffer by fluorescence titration based analysis; outline: as §2
Quadruplex DNA [23] = test: Stabilization and preservation of G-quadruplex homo-purine guanine-rich GA3 (AGGGAAAAGGGGAGGGAAAAGGGGA) DNA (unknown origin) parallel structure conformation assessed as increase in melting temperature at 2 equivalents in 100K buffer by UV-Visible melting analysis; settings: dose 2.0 equiv; outline: as §4
Quadruplex DNA [24] = test: Stabilization and preservation of G-quadruplex homo-purine guanine-rich GA1 (GAGGGAGGGAGGGAAAAGGGGA) DNA (unknown origin) parallel structure conformation assessed as increase in enthalpy change associated with melting transition at 2 equivalents in 100K buffer by UV-Visible melting analysis; settings: dose 2.0 equiv; outline: as §4
Quadruplex DNA [25] = test: Stabilization and preservation of G-quadruplex homo-purine guanine-rich GA2 (GAGGGAGGGAAAAGGGGAGGGA) DNA (unknown origin) parallel structure conformation at 2 equivalents in 100K buffer by circular dichroism scan analysis; settings: dose 2.0 equiv; outline: as §5
Quadruplex DNA [26] = test: Binding affinity to G-quadruplex homo-purine guanine-rich GA2 (GAGGGAGGGAAAAGGGGAGGGA) DNA (unknown origin) at DNA:compound concentration ratio of 1:1 in 5K buffer by UV-Vis titration based analysis; outline: as §3
Quadruplex DNA [27] = test: Binding affinity to G-quadruplex homo-purine guanine-rich GA3 (AGGGAAAAGGGGAGGGAAAAGGGGA) DNA (unknown origin) assessed as hypochromicity at 3.3 uM in 5K buffer by circular dichroism scan analysis
Quadruplex DNA [28] = test: Binding affinity to G-quadruplex homo-purine guanine-rich GA2 (GAGGGAGGGAAAAGGGGAGGGA) DNA (unknown origin) at DNA:compound concentration ratio of 2:1 in 5K buffer by fluorescence titration based analysis; outline: as §2
Quadruplex DNA [29] = test: Stabilization and preservation of G-quadruplex homo-purine guanine-rich GA2 (GAGGGAGGGAAAAGGGGAGGGA) DNA (unknown origin) parallel structure conformation assessed as increase in enthalpy change associated with melting transition at 2 equivalents in 100K buffer by UV-Visible melting analysis; settings: dose 2.0 equiv; outline: as §4
Quadruplex DNA [30] = test: Binding affinity to G-quadruplex homo-purine guanine-rich GA1 (GAGGGAGGGAGGGAAAAGGGGA) DNA (unknown origin) at DNA:compound concentration ratio of 2:1 in 5K buffer by fluorescence titration based analysis; outline: as §2
Quadruplex DNA [31] = test: Stabilization and preservation of G-quadruplex homo-purine guanine-rich GA2 (GAGGGAGGGAAAAGGGGAGGGA) DNA (unknown origin) parallel structure conformation assessed as increase in melting temperature at 2 equivalents in 100K buffer by UV-Visible melting analysis; settings: dose 2.0 equiv; outline: as §4
Quadruplex DNA [32] = test: Stabilization and preservation of G-quadruplex homo-purine guanine-rich GA1 (GAGGGAGGGAGGGAAAAGGGGA) DNA (unknown origin) parallel structure conformation assessed as increased homogeneity at 2 equivalents in 100K buffer by native PAGE analysis; settings: dose 2.0 equiv; outline: as §1
Quadruplex DNA [33] = test: Binding affinity to G-quadruplex homo-purine guanine-rich GA2 (GAGGGAGGGAAAAGGGGAGGGA) DNA (unknown origin) assessed as red shift at 3.3 uM in 5K buffer by circular dichroism scan analysis
Quadruplex DNA [34] = test: Binding affinity to G-quadruplex homo-purine guanine-rich GA2 (GAGGGAGGGAAAAGGGGAGGGA) DNA (unknown origin) at DNA:compound concentration ratio of 1:2 in 5K buffer by fluorescence titration based analysis; outline: as §2

- Activity (Quadruplex DNA [1]): Active
- Ka (Quadruplex DNA [2]): 0.4 µM⁻¹
- Ka (Quadruplex DNA [3]): 0.07 µM⁻¹
- ΔTm (Quadruplex DNA [4]): 14.6 °C
- Ka (Quadruplex DNA [5]): 0.19 µM⁻¹
- Activity (Quadruplex DNA [6]): 21%
- Ka (Quadruplex DNA [7]): 0.4 µM⁻¹
- Activity (Quadruplex DNA [8]): 19%
- Ka (Quadruplex DNA [9]): 0.24 µM⁻¹
- Activity (Quadruplex DNA [10]): 21.4 nm
- Ka (Quadruplex DNA [11]): 1.1 µM⁻¹
- Ka (Quadruplex DNA [12]): 0.8 µM⁻¹
- Activity (Quadruplex DNA [13]): Active
- Activity (Quadruplex DNA [14]): Active
- Ka (Quadruplex DNA [15]): 0.2 µM⁻¹
- Activity (Quadruplex DNA [16]): 21 nm
- Activity (Quadruplex DNA [17]): Active
- Ka (Quadruplex DNA [18]): 0.1 µM⁻¹
- Ka (Quadruplex DNA [19]): 0.96 µM⁻¹
- Ka (Quadruplex DNA [20]): 1 µM⁻¹
- deltaH (Quadruplex DNA [21]): 14 kJ/mol
- Ka (Quadruplex DNA [22]): 0.18 µM⁻¹
- ΔTm (Quadruplex DNA [23]): 7 °C
- deltaH (Quadruplex DNA [24]): 81 kJ/mol
- Activity (Quadruplex DNA [25]): Active
- Ka (Quadruplex DNA [26]): 1.4 µM⁻¹
- Activity (Quadruplex DNA [27]): 28%
- Ka (Quadruplex DNA [28]): 3.7 µM⁻¹
- deltaH (Quadruplex DNA [29]): 63 kJ/mol
- Ka (Quadruplex DNA [30]): 1.1 µM⁻¹
- ΔTm (Quadruplex DNA [31]): 13.1 °C
- Activity (Quadruplex DNA [32]): Active
- Activity (Quadruplex DNA [33]): 21.3 nm
- Ka (Quadruplex DNA [34]): 0.36 µM⁻¹
SMILES: CCC1=C(C)c2cc3c(C)c(CCC(=O)O)c(cc4nc(cc5[nH]c(cc1n2)c(C)c5CC)C(C)=C4CCC(=O)O)n3C
